Measurements published in the array DNA melting data of Ke et al. (doi:10.1101/2024.01.08.574731).

Experiments:
[1] = melting temperature; fluorescence melt of hairpins on a sequencing array, two-state fit, raised by 9.35 °C to match UV melts; conditions: sodium 0.088 M
Procedure, shortened: (§1)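 With Cy3 and quencher oligos annealed, library hairpins on a sequenced MiSeq flow cell were imaged for Cy3 fluorescence in 50 mM Na-HEPES pH 8.0, 25 mM NaCl, in 2.5 °C steps up to 60 °C. Melting temperature and folding enthalpy were derived from bootstrapped two-state fits of signals normalised to pre-quench Cy3 and to control constructs. Four replicates were combined by inverse variance, with fitted temperatures raised by 9.35 °C to match UV melts.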

[2] = folding enthalpy; higher = less favourable; fluorescence melt of hairpins on a sequencing array, two-state fit; conditions: sodium 0.088 M
Procedure, shortened: as §1

Sequence	Tm [1]	folding enthalpy [2]
GATCCTACTAAGGATC ((((((....))))))	52.5 °C	-35.1 kcal/mol
GTGTAGGAAACTACAC ((((((....))))))	53.5 °C	-38.1 kcal/mol
GGCGCCGAAAGGCAGGCC ((((((....)))..)))	64.9 °C	-25.1 kcal/mol
GATGGACGAAAGTCGATC (((.(((....))).)))	49.6 °C	-25.9 kcal/mol
GAATCGGGAAACCGATTC (((((((....)))))))	63.6 °C	-40.8 kcal/mol
GCCGGCGAAAGCCTTGGC ((((((....)))..)))	54.8 °C	-20.8 kcal/mol
GACGGGCCGAAAGGCGTC (((..(((....))))))	48.8 °C	-15 kcal/mol
GTTGTCGGAAACGACAAC (((((((....)))))))	67 °C	-34.6 kcal/mol
CGAACCCGGAAACGGTCG (((..(((....))))))	36.7 °C	-13 kcal/mol
GGAGGCGAAAGCCGGTCC ((((((....)))..)))	43.3 °C	-9.6 kcal/mol
GTACCACGAAAGTGCTAC (((.(((....))).)))	33.6 °C	-13.7 kcal/mol
GATCTTCTGGAAGATC ((((((....))))))	49.7 °C	-46.2 kcal/mol
GTAACGGGAAACTGTTGC (.(((.(....).))).)	32.9 °C	-22.8 kcal/mol
GTTACTCGAAAGAGGAAC (((.(((....))).)))	53.6 °C	-36.2 kcal/mol
GATCAACTGTTTGATC ((((((....))))))	43.2 °C	-32.3 kcal/mol
GAACAGACGAAAGTCTTC (((..(((....))))))	25.6 °C	-9.42 kcal/mol
GCATTCGAAAGAATTGC ((((((....))).)))	41.1 °C	-19.5 kcal/mol
GAGGGCGAAAGCCCCTC ((((((....))).)))	57.1 °C	-9.57 kcal/mol
GACTGGAAACAGTC (((((....)))))	51.7 °C	-35.1 kcal/mol
GATCGACTATCGATC ((((((...))))))	49.3 °C	-35.2 kcal/mol
GCGATCGGAAACGGTCGC ((((.((....)).))))	66.8 °C	-39.1 kcal/mol
GATCGGTGGACCGATC ((((((....))))))	57.2 °C	-31.7 kcal/mol
GTAACTGGAAACGGTTAC (((((.(....).)))))	44.1 °C	-32.6 kcal/mol

Sequence	Tm [1]	folding enthalpy [2]
GATCAGCCGCCTGATC ((((((....))))))	50.5 °C	-32.5 kcal/mol
GAATTTGGAAACAGATTC ((((.((....)).))))	33.3 °C	-25.2 kcal/mol
GTCATCGAAAGATTGAC ((((((....))).)))	40.7 °C	-26.9 kcal/mol
GATCCTGAAGAGGATC ((((((....))))))	55.4 °C	-36.2 kcal/mol
GATCGGGACTCCGATC ((((((....))))))	61 °C	-39.7 kcal/mol
GTCCGGGGAAACTCGGAC (((((.(....).)))))	58.9 °C	-40.9 kcal/mol
GCTCACGAAAGTGACAGC ((((((....)))..)))	43.2 °C	-14.8 kcal/mol
GATCCTATTAGGATC ((((((...))))))	53.4 °C	-34.6 kcal/mol
GGGGCCGAAAGGCTCCCC ((((((....)))..)))	65 °C	-11.7 kcal/mol
GATCAGACACCTGATC ((((((....))))))	47.1 °C	-34.1 kcal/mol
GGGTGCGAAAGCAACCC ((((((....))).)))	68.5 °C	-18.9 kcal/mol
GATCCTCTCCAGGATC ((((((....))))))	50.8 °C	-36.3 kcal/mol
GTTGCCGGAAACGGTAAC (((.(((....))).)))	54.4 °C	-33.3 kcal/mol
GTCCAATCGAAAGATGAC (((..(((....))))))	29.1 °C	-13.9 kcal/mol
GAGTACGAAAGTAACCTC ((((((....)))..)))	27.8 °C	-14.8 kcal/mol
GCCAGCTCGAAAGAGGGC (((..(((....))))))	45 °C	-24.5 kcal/mol
GGGCGAGGAAACTCGCTC (.(((((....))))).)	58.1 °C	-15.8 kcal/mol
GTCAATGAAAATTGAC ((((((....))))))	50.8 °C	-31.7 kcal/mol
GTATCCGAAAGGATGTAC ((((((....)))..)))	36.7 °C	-11.5 kcal/mol
GCGGGGCGAAAGCTTCGC (((..((....))..)))	63 °C	-35.3 kcal/mol
GCCCGGCGAAAGCCTGGC (((.(((....))).)))	64.6 °C	-25.8 kcal/mol
GGGTTACGAAAGTACCCC (((.(((....))).)))	52.1 °C	-22.9 kcal/mol
GGCCACTCGAAAGAGGCC (((..(((....))))))	52.3 °C	-27.7 kcal/mol
